Screening results (PubChem BioAssay)
UPR CHOP act: activators of apoptotic arm of unfolded protein response (CHOP). CHO-CHOP luciferase reporter, UPR activation, luminescence; percent of tunicamycin response over DMSO baseline. activation, % at 10 µM. 330,000 tested, 0.34% active. AID 449763;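 active means at 10 µM dose, activation of 40% or more, normalized to positive control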;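 further: 100% = tunicamycin at 10 µg/mL and 0% = DMSO alone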
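System: CHO CHOP reporter cells. Amount: 500 cells per well. Buffer or medium: F12 medium, 10% FBS. Compound dosing: one dose, 10 µM in 0.5% DMSO. Incubation: 6 h compound exposure at 37 °C after overnight seeding. Technique: Steady-Glo luciferase luminescence. Benchmarks: tunicamycin and DMSO controls.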
CHOP inh: CHOP inhibition in unfolded protein response | CHO-K1 CHOP-promoter luciferase, tunicamycin-induced, 15-18 h | inhibition, % at 10 µM | 220,000 tested, 3.8% active | AID 2732;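 active means compounds that reduced the stress-induced luciferase reporter signal by more than about 70% of percent inhibition, limit read from the data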;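 further: 0% = tunicamycin plus vehicle and 100% = wells without tunicamycin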
MPTP inh: permeability transition pore inhibition; isolated mouse mitochondria, Ca2+ swelling absorbance, 30 min; inhibition, % at 10 µM; 360,000 tested, 1.4% active;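 active means inhibition of 50% or more, scaled per plate between neutral and stimulator controls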;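 further: 0% = DMSO wells given calcium and 100% = 1 mM EGTA wells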
UPR XBP1 act: adaptive UPR (XBP1) activation; CHO-XBP1 luciferase reporter, IRE1-XBP1 UPR activation, luminescence; percent of tunicamycin response, DMSO as zero; activation, % at 20 µM; 330,000 tested, 0.33% active;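 active means versus positive control, 20 µM dose yields 30% or more activation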;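 further: 100% = tunicamycin at 10 µg/mL and 0% = DMSO only wells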
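Material: CHO cell line with stable XBP1 luciferase reporter; buffer or medium: F12 medium containing 10% fetal bovine serum; compound: single point, 20 µM final compound, 1% DMSO; incubation: 6 h treatment, 37 °C; measured by: glow luminescence from Steady-Glo reagent; evaluation: activation, % of tunicamycin; control set: tunicamycin high, DMSO low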
aDG glyco act: alpha-DG glycosylation activation; AID 624168; activation, % at 10 µM; Pro5-aDG cells, alpha-DG glycosylation AlphaScreen (IIH6); 0% Pro5, 100% B10-LARGE cell signal; 360,000 tested, 0.22% active;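 active means activation of at least 8% versus controls, or a plate z-score of at least 8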;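 further: Pro5 are CHO cells carrying HIG-tagged alpha-DG that lacks glycosylation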
NR3A LBD binder: modulators (binders) of human NR3A ligand-binding domain | NR3A LBD differential scanning fluorimetry, Tm shift; 0% = protein alone, 100% = glycine-bound protein | Tm shift relative to glycine control, % at 25 µM | 340,000 tested, 2.5% active;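 active means melting temperature shift of at least 10% of the positive control shift, at one fixed dose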
Active calls of the source: *; . = no result shown. This is a sample that favours compounds with a hit; in the whole collection about 5.6% have one here.

SMILES | UPR CHOP act | CHOP inh | MPTP inh | UPR XBP1 act | aDG glyco act | NR3A LBD binder
COc1cc(/C=C2\SC(=Nc3ccc(Cl)c(C(=O)O)c3)NC2=O)c(Br)c(Br)c1O | -1.1 | . | -1.2 | -6.5 | -0.1 | 12.9*
O=C1[C@H](Cc2ccccc2)NCCCC[C@H](c2ccc(Cl)cc2)N1Cc1ccccc1 | . | . | 2.7 | . | 1.4 | 10.1*
COc1ccccc1-c1cc(C(F)(F)F)nc(N2CCCCC2)n1 | -2.6 | 61.1 | 4.6 | 3.0 | -0.1 | 0.6
COc1ccc2[nH]c(=O)c(CN(C(C)=O)c3cc(C)ccc3C)cc2c1 | . | . | 1.0 | . | 0.4 | .
COc1cc(/C=C2\SC(=Nc3ccccc3)NC2=O)cc(Cl)c1O | 2.1 | . | 1.8 | 16.5 | 0.1 | 12.5*
O=C(COC(=O)CNS(=O)(=O)c1cccc(Br)c1)NC(=O)Nc1ccc2c(c1)OCCO2 | . | 4.4 | 0.5 | . | -0.4 | -6.8
COc1cccc(-c2noc(-c3ccc(Cl)nc3)n2)c1 | 3.7 | 2.6 | 0.2 | 0.8 | 0.2 | -0.4
NC(=O)CC(NC(=O)Cc1ccc(Br)cc1)c1ccc(N2CCC(Br)CC2)c([N+](=O)[O-])c1 (centres undefined) | -1.8 | 87.1* | 0.2 | -2.7 | 0.1 | -4.9
O=C(c1cc(-c2ccc(Cl)cc2)n(-c2ccc(Cl)cc2)n1)N1CCOCC1 | -2.0 | 73.3* | -1.9 | 1.9 | 0.6 | -2.0
COc1ccc(CCN(C(=O)C(F)(F)F)C(C(=O)NC2CCCC2)c2cccs2)cc1 (centres undefined) | 0.2 | 79.9* | 3.3 | -2.5 | 0.1 | -3.5
Oc1ccccc1Nc1nc(-c2ccccc2O)nc2ccccc12 | 1.0 | . | 6.0 | -1.3 | -0.1 | 28.4*
O=C(/C=C/C=C/c1ccccc1)CC1(O)C(=O)N(CCc2ccccc2)c2ccccc21 (centres undefined) | -0.8 | 77.5* | -1.0 | -1.1 | -0.1 | -7.9
COc1ccc(-c2noc(-c3csc([C@@H]4O[C@H](CO)[C@H](O)[C@H](O)[C@H]4O)n3)n2)cc1OC | . | . | 0.0 | . | 0.2 | .
C=CCOc1ccc(CN(C)C(=O)CNC(=O)c2ccc(-c3ccccc3)cc2)cc1 | 4.7 | . | -0.7 | -0.3 | 0.3 | -5.9
O=C(N/N=C/c1cc(Cl)ccc1O)c1ccncc1 | -0.1 | 72.5* | 2.6 | -0.5 | 0.8 | -2.5
O=C(N/N=C/c1cccc(Br)c1)C1CC(=O)N(c2ccccc2)C1 (centres undefined) | 2.7 | . | -1.1 | -6.9 | 0.0 | -2.3
O=C(COc1ccc(Br)cc1)Nc1ccc(N2CCOCC2)cc1N1CCOCC1 | 1.1 | . | 1.5 | 2.9 | -0.3 | -0.3
CC(C(=O)NCc1ccco1)n1ccc2cc(S(=O)(=O)N3CCCCC3)ccc21 (centres undefined) | -0.5 | . | 0.1 | -2.4 | -0.3 | -1.0
OC(CNCc1ccccc1F)(c1ccc(F)cc1)c1ccc(F)cc1 | -1.7 | 75.0* | 3.1 | -4.7 | 0.4 | -0.9
Cc1cccc(C(=O)Nc2ccc(C(=O)c3ccncc3)cc2)c1 | . | . | 0.4 | . | 0.2 | .
O=C(CCCN1C(=O)/C(=C/c2ccccc2Cl)SC1=S)NNC(=O)c1ccc(Cl)cc1 | -6.6 | 92.5* | 6.3 | -5.7 | 0.0 | -0.5
NC1=NC[C@H](Cc2ccc(O)cc2)N1CCCCC1CCCCC1 | 1.4 | -1.1 | 2.6 | 0.2 | -0.3 | -2.3
O=C(NCCc1c[nH]c2ccccc12)c1cc(Cl)c2c(c1)OCO2 | 6.2 | . | -1.6 | -0.3 | -0.1 | 29.6*
CCSC1=N/C(=C\c2ccc(C(=O)O)cc2)C(=O)S1 | -0.5 | 26.5 | -2.4 | 1.7 | -0.1 | 20.1*
COCCn1c(SCC(=O)N2CCCC2)nc2c(c1=O)SCC2 | . | . | -2.1 | . | 0.0 | .
SMILES | UPR CHOP act | CHOP inh | MPTP inh | UPR XBP1 act | aDG glyco act | NR3A LBD binder
CCCCCNC(=O)C(=O)C1C(=O)Nc2ccccc21 (centres undefined) | -0.9 | -6.4 | 1.0 | -2.5 | 0.0 | 28.5*
Cc1cccc(-c2csc(N)c2C(=O)OC(C)C)c1 | 0.5 | 74.1* | 1.7 | 3.5 | 0.0 | -5.0
Cc1ccc(NC(=O)CSc2n[nH]c(C)c2[N+](=O)[O-])cc1C | 1.2 | 28.2 | 39.7 | -0.3 | 0.0 | 18.6*
CCOC(=O)c1c(C)n(C(=O)c2ccco2)c(=O)n1C(=O)c1ccco1 | -0.7 | 84.9* | 3.2 | -1.2 | 0.7 | -2.6
Cn1c(=O)[nH]c(Nc2ccccc2)c([N+](=O)[O-])c1=O | -0.2 | 1.0 | 0.8 | -0.5 | 0.0 | 1.1
Cc1ccc(N(CC(=O)O)S(C)(=O)=O)cc1Cl | -0.1 | -2.2 | 0.4 | -0.6 | -0.3 | 11.5*
CC1C(=O)C(C)C(c2cc(Cl)ccc2O)NC1c1cc(Cl)ccc1O (centres undefined) | 1.6 | . | 3.0 | 2.6 | -0.1 | 26.8*
CC1=NN(c2ccc(Cl)c(C(=O)O)c2)C(=O)/C1=C\c1ccc(-c2ccc(C(=O)O)cc2)o1 | . | 22.3 | 2.4 | . | -0.4 | 1.6
CCN(CC)S(=O)(=O)c1ccc(N/N=C/c2ccc(O)cc2O)nc1 | -2.4 | 83.1* | 2.0 | 3.5 | 0.7 | 24.2*
CN(CC1COc2ccccc2O1)C(=O)CSc1ncccn1 (centres undefined) | 2.8 | . | 0.4 | 0.8 | 0.1 | 0.5
CCC(=NCCc1c(C)[nH]c2ccccc12)C1=C(O)CC(c2ccccc2)CC1=O (centres undefined) | 2.7 | 34.1 | 3.9 | 0.8 | 0.1 | 16.4*
CC(NC(=O)c1ccc(N(C)C)cc1)C1CC2CCC1C2 (centres undefined) | . | 78.8* | -3.2 | . | -0.3 | 2.8
Cc1ccc(-c2cc(C(=O)N/N=C/c3ccc(Cl)cc3)n[nH]2)o1 | 8.5 | . | -1.1 | 2.6 | 0.1 | 31.4*
Cc1c(-c2nc(N)nc(Nc3ccccc3F)n2)oc2ccccc12 | 5.6 | 71.5* | -1.3 | 11.7 | 0.1 | 2.3
O=C1C=C(NCc2ccccc2)c2ccccc2C1=O | . | -9.1 | 1.3 | . | 8.7* | 1.6
COc1ccc(OC)c(/C=N/NC(=O)CCc2c(C)n[nH]c2C)c1 | 0.5 | -1.2 | 3.1 | -5.2 | -0.2 | 0.2
CCOC(=O)C1(C(=O)O)NC(=O)CC1c1ccccc1 (centres undefined) | 0.9 | 16.4 | -0.4 | 0.9 | -0.2 | 12.1*
COc1ccc(OC)c2[nH]c(C(=O)N/N=C/c3ccccc3O)cc12 | 1.9 | . | 0.9 | -1.1 | 0.1 | 17.6*
CCC(=O)c1ccc(N2CCN(C(=O)c3ccc(Br)cc3)CC2)c(F)c1 | -1.9 | 84.6* | 9.7 | -5.5 | 0.6 | -1.3
COc1ccc(S(=O)(=O)N2CCN(Cc3cccc(OC)c3)CC2)cc1 | 4.8 | . | 0.2 | -6.2 | 0.7 | -1.2
C/C(=N\NC(=O)c1ccc(Br)o1)c1cc2c(cc1NC(=O)CCC(=O)O)OCO2 | -0.7 | . | -0.2 | -5.0 | -0.2 | 2.5
